Data published in ChEMBL document CHEMBL3232894, “Discovery of AMG 925, a FLT3 and CDK4 dual kinase inhibitor with preferential affinity for the activated state of FLT3” (J Med Chem, 2014).

Legend:
[1] = target: Cyclin-dependent kinase 4/cyclin D1 (Homo sapiens, UniProt P11802); experiment: Inhibition of CDK4/cyclin D1 (unknown origin) using Rb as substrate after 60 mins by scintillation counting analysis in presence of [r-33P]ATP; format: protein-complex assay
[2] = target: Cyclin-dependent kinase 1/cyclin B1 (Homo sapiens, UniProt P06493); experiment: Inhibition of CDK1/cyclin B (unknown origin) using histone H1 as substrate after 60 mins by scintillation counting analysis in presence of [r-33P]ATP; format: protein-complex assay
Cyclin-dependent kinase 1/cyclin B1, sequence (P06493 whole entry, the tested form may be a part): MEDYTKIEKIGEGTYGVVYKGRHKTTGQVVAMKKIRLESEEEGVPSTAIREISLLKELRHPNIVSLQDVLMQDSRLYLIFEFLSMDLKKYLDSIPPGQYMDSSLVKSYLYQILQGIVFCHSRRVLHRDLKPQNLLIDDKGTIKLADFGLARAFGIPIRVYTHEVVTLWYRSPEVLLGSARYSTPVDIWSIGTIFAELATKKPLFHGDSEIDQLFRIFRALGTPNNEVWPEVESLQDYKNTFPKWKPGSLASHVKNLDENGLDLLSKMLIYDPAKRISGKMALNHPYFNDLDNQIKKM
Cyclin-dependent kinase 1/cyclin B1, sequence (P14635 whole entry, further chain, the tested form may be a part): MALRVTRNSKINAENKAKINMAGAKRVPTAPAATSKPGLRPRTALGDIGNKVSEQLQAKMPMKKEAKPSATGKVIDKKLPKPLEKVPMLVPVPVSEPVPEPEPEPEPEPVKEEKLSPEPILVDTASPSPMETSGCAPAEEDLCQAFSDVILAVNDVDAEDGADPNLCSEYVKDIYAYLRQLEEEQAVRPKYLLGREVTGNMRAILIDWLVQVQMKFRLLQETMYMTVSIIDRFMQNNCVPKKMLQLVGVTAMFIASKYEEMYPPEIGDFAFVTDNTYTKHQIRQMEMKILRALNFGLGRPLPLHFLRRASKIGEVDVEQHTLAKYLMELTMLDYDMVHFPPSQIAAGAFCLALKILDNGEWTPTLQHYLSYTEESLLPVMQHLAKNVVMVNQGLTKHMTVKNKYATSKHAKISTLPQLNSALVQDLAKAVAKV

[3] = target: T1, Receptor-type tyrosine-protein kinase FLT3 (Homo sapiens, UniProt P36888); experiment: Inhibition of GST-fused human FLT3 cytoplasmic domain (amino acids 564 to 993) using Ulight-JAK1 as substrate after 1 hr by TR-FRET assay
T1 sequence (P36888 whole entry): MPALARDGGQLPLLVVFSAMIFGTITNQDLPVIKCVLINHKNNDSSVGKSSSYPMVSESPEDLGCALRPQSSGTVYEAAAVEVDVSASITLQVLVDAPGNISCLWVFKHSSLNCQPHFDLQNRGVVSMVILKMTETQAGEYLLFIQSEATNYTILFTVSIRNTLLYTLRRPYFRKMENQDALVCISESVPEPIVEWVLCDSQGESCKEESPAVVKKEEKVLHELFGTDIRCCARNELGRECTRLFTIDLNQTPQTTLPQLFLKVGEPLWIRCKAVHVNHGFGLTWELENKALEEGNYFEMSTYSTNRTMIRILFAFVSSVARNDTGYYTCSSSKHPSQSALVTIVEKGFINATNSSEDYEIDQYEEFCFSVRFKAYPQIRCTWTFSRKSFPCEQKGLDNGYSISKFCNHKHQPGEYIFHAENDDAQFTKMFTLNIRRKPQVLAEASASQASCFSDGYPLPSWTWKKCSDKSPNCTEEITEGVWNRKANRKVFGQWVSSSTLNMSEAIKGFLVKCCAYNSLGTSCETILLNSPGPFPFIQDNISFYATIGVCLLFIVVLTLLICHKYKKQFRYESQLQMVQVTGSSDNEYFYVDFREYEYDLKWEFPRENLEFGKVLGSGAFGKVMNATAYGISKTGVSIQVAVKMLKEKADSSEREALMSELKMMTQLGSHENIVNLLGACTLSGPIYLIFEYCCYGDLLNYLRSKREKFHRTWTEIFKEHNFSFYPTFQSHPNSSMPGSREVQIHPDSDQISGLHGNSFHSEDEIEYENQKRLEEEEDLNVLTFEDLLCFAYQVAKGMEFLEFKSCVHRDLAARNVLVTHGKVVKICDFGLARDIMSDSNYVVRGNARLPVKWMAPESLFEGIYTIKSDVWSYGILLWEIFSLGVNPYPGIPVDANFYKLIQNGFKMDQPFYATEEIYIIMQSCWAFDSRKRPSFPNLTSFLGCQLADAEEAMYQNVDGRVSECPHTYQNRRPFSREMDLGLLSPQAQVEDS

[4] = tested on: MOLM-13; experiment: Antiproliferative activity against human MOLM13 cells harboring FLT3 ITD mutant assessed as incorporation of [3H]thymidine into DNA after 72 hrs by beta-plate counting analysis; format: functional, cell-based
[5] = Antiproliferative activity against Rb-negative human MDA-MB-436 cells assessed as incorporation of [3H]thymidine into DNA after 72 hrs by beta-plate counting analysis; format: functional
[6] = target: Cytochrome P450 3A4 (Homo sapiens, UniProt P08684); experiment: Inhibition of CYP3A4 (unknown origin); format: ADME
Cytochrome P450 3A4, sequence (P08684 whole entry): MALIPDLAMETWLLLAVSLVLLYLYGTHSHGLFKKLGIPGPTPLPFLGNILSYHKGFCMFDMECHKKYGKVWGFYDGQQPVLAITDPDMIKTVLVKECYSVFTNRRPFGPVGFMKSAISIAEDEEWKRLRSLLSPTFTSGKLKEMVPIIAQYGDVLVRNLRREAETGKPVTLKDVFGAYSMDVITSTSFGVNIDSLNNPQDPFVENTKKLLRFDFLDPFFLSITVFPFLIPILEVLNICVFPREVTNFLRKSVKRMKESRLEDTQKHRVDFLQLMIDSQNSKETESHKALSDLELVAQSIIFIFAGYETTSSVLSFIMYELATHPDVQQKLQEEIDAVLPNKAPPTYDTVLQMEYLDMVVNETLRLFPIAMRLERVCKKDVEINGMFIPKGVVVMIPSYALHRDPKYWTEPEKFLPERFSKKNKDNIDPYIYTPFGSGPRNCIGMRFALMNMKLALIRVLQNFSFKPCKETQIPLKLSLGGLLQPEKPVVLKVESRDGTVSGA

[7] = target: CYP3A4 (Homo sapiens, UniProt P08684); experiment: Inhibition of CYP3A4 (unknown origin) at 3 uM; format: ADME
CYP3A4, sequence (P08684 whole entry): as above

[8] = tested on: COLO 205; experiment: Antiproliferative activity against Rb-positive human COLO205 cells assessed as incorporation of [14C]thymidine into DNA after 72 hrs by beta-plate counting analysis
[9] = Clearance in iv dosed rat; format: ADME, organism-based; settings: in vivo
Summary of the method: (§1)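 Intravenous and oral (gavage, solution) PK in rat, dog and cynomolgus monkey. The rat vehicle for both routes was water/acetate/tween at pH 4, 96/3/1 (v/v/v). Dog and monkey iv doses used 40% PG aqueous solution at pH 2, and their oral doses used 20% captisol aqueous solution.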

[10] = Oral bioavailability in rat; format: ADME, organism-based; settings: in vivo; summary of the method: as §1
[11] = tested on: U-937; experiment: Antiproliferative activity against human U937 cells assessed as incorporation of [3H]thymidine into DNA after 72 hrs by beta-plate counting analysis
[12] = tested on: U-937; experiment: Induction of apoptosis in human U937 cells harboring wild type FLT3 at 1 uM after 48 hrs by Annexin V/Sytox Green staining based flow cytometry; format: functional
Summary of the method: (§2)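 MOLM13, sorafenib-resistant MOLM13 and U937 cells were each exposed to compound at 1 μM for 48 h. Cells were then stained with Annexin V/Sytox Green and analysed by flow cytometry. Readout is apoptotic cells as a percentage of all cells analysed.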

[13] = tested on: MOLM-13; experiment: Induction of apoptosis in human MOLM13 cells harboring FLT3 ITD mutant at 1 uM after 48 hrs by Annexin V/Sytox Green staining based flow cytometry; format: functional; summary of the method: as §2
[14] = tested on: MOLM-13; experiment: Induction of apoptosis in sorafenib-resistant human MOLM13 cells harboring FLT3 ITD+D835Y mutant at 1 uM after 48 hrs by Annexin V/Sytox Green staining based flow cytometry; format: functional; summary of the method: as §2
[15] = tested on: MOLM-13; experiment: cells; settings: Homo sapiens
[16] = Drug uptake in CrTac:NCR-Foxn1nu (NCR) nude mouse at 150 mg/kg, po after 3 hrs; format: ADME, organism-based; parameters: dose 150 mg/kg, route oral; settings: in vivo, read-out: Drug uptake
Summary of the method: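 Total plasma drug concentration in mouse PK studies, taken 3 h after a 150 mg/kg oral dose.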

Cyclin-dependent kinase 4/cyclin D1, sequence (P11802 whole entry): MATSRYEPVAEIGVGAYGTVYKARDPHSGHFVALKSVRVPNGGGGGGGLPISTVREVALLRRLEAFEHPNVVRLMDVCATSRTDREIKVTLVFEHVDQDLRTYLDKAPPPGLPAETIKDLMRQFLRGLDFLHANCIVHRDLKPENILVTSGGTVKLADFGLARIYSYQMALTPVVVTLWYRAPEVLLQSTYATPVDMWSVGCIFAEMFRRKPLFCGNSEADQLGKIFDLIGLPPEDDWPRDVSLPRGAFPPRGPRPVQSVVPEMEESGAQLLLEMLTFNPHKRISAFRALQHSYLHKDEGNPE
Cyclin-dependent kinase 4/cyclin D1, sequence (P24385 whole entry, further chain): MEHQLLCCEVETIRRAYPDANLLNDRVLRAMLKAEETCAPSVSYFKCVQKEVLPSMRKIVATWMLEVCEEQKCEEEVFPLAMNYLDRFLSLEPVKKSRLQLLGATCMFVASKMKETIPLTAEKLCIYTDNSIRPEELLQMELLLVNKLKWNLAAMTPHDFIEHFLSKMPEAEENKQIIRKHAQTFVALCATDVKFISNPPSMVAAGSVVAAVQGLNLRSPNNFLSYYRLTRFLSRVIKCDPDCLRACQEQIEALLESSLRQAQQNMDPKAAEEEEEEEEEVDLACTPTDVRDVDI

SMILES	IC50 [1] [nM]	IC50 [2] [nM]	IC50 [3] [nM]	IC50 [4] [nM]	IC50 [6] [nM]	inhibition at 3 µM [7] [%]	IC50 [8] [nM]	clearance [9] [mL/min/kg]	bioavailability [10] [%]	IC50 [11] [nM]	IC50 [15] [nM]	concentration at 3 h [16] [µM]	IC50 [5] [nM]	Activity [12] [%]	Activity [13] [%]	Activity [14] [%]
CC1(C)CCC(n2c3cnccc3c3cnc(Nc4ccc(N5CCNCC5)cn4)nc32)CC1	1	2910	17	35	9500	51	28						2010			
C[C@H]1CC[C@H](n2c3cnccc3c3cnc(Nc4ccc(N5CCNCC5)nc4)nc32)CC1	3	24	0.3	5			7						38			
C[C@H]1CC[C@H](n2c3cnccc3c3cnc(Nc4ccc(N5CCC6(CCC(=O)N6)CC5)cn4)nc32)CC1	3	1770	3	21			31	21.7	48			14.7	7230			
COc1nc(Nc2ncc3c4ccncc4n([C@H]4CC[C@H](C)CC4)c3n2)ccc1N1CCC2(CCC(=O)N2)CC1	13	1060	0.6	4			44	15.2	65				7500			
C[C@H]1CC[C@H](n2c3cnccc3c3cnc(Nc4ccc(N5CCC(N)CC5)cn4)nc32)CC1	2	410	1	8			5						1200			
C[C@H]1CC[C@H](n2c3cnccc3c3cnc(Nc4ccc(N5CCNCC5)nn4)nc32)CC1	2	1530	6	13			22	5.83	11				1010			
C[C@@H](CO)n1c2cnccc2c2cnc(Nc3ccc(N4CCNCC4)cn3)nc21	40	12800	43		> 10000	17	1240						30000			
C[C@H]1CC[C@H](n2c3cnccc3c3cnc(Nc4ccc(N5CCN(C(=O)CO)CC5)nn4)nc32)CC1	3	1050	8	37			31	2	22			10.9	1190			
CS(=O)(=O)CC1CCN(c2ccc(Nc3ncc4c5ccncc5n([C@H]5CC[C@H](C)CC5)c4n3)nn2)CC1	9	3970	8	30			19	3.33	23				10000			
CNC(=O)c1cc(Oc2ccc(NC(=O)Nc3ccc(Cl)c(C(F)(F)F)c3)cc2)ccn1 [SORAFENIB]				5			> 3000			> 3000	> 3000			8.76	84.6	5.16
CN(C)C1CCN(c2ccc(Nc3ncc4c5ccncc5n([C@H]5CC[C@H](C)CC5)c4n3)nc2)CC1	2	3290	2	10			10	35	44				1250			
C[C@H]1CC[C@H](n2c3cnccc3c3cnc(Nc4ccc(N5CCC6(CC5)CCS(=O)(=O)C6)nn4)nc32)CC1	4	1630	5	32			38	9	38			11.6	10000			

Continued, in another order:

IC50 [1] [nM]	IC50 [2] [nM]	IC50 [3] [nM]	IC50 [4] [nM]	IC50 [6] [nM]	inhibition at 3 µM [7] [%]	IC50 [8] [nM]	clearance [9] [mL/min/kg]	bioavailability [10] [%]	IC50 [11] [nM]	IC50 [15] [nM]	concentration at 3 h [16] [µM]	SMILES	IC50 [5] [nM]	Activity [12] [%]	Activity [13] [%]	Activity [14] [%]
27	30000	46	62			350						N#Cc1nccc2c3cnc(Nc4ccc(N5CCNCC5)cn4)nc3n(C3CCCC3)c12	1380			
3	7560	11	21	> 10000	< 10	52	35					Fc1nccc2c3cnc(Nc4ccc(N5CCNCC5)cn4)nc3n(C3CCCC3)c12	2610			
3	3000	14	5	550	90	25	16.3	9.4				c1cc2c3cnc(Nc4ccc(N5CCNCC5)cn4)nc3n(C3CCCC3)c2cn1	1760			
			96			36			140	96		CC(=O)c1c(C)c2cnc(Nc3ccc(N4CCNCC4)cn3)nc2n(C2CCCC2)c1=O [PALBOCICLIB]		9.09	16.95	8.35
3	3410	5	25		70	66						O[C@H]1CC[C@H](n2c3cnccc3c3cnc(Nc4ccc(N5CCNCC5)cn4)nc32)CC1	2610			
7	2660	2	13	> 10000	20	20						C[C@H]1CC[C@H](n2c3cnccc3c3cnc(Nc4ccc(N5CCNCC5)cn4)nc32)CC1	1210			
3	2960	3	10		90	33						CC1(C)CCCC(n2c3cnccc3c3cnc(Nc4ccc(N5CCNCC5)cn4)nc32)C1 (configuration not stated)	1620			
51	4780	95		> 10000	< 10	51	93.3					c1cc2c3cnc(Nc4ccc(N5CCNCC5)cn4)nc3n(C3CCCC3)c2nn1	7050			
5	10000	17	5		18	120						O=c1[nH]ccc2c3cnc(Nc4ccc(N5CCNCC5)cn4)nc3n(C3CCCC3)c12	2100			
20	2260	22	5	> 10000	< 10	280						Cc1nccc2c3cnc(Nc4ccc(N5CCNCC5)cn4)nc3n(C3CCCC3)c12	3420			
1	5200	2			46	55						CC1CCC(n2c3cnccc3c3cnc(Nc4ccc(N5CCNCC5)cn4)nc32)CC1 (mixture of isomers)	1020			
5	6530	2			82	32						c1cc2c3cnc(Nc4ccc(N5CCNCC5)cn4)nc3n(C3CCCCC3)c2cn1	540			
